Experimental data taken from ChEMBL document CHEMBL1177719 (J Med Chem, 2010).
Activity calls are given as the source filed them. No cut-off for these calls is given here.

Assays:
MCF7 = assay: Cytotoxicity against human MCF7 cells assessed as cell survival at 20 ug/ml after 72 hrs by sulforhodamine B method; assay type: functional; settings: MCF7, 72 h, read-out: Activity
Outline: (§1)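 Sulforhodamine B assay. KB or MCF7 cells plated with samples and held 72 h at 37 °C, 5% CO₂. Fixed 1 h in 10% trichloroacetic acid, stained with 0.4% SRB in 1% acetic acid, dye taken up in 10 mM Tris.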

KB = assay: Cytotoxicity against human KB cells assessed as cell survival at 20 ug/ml after 72 hrs by sulforhodamine B method; assay type: functional; settings: read-out: Activity; outline: as §1
HEK293 [1] = assay: Inhibition of TNF-alpha-induced NF-kappaB activity expressed in HEK293 cells at 34 uM after 48 hrs by luciferase reporter gene assay relative to control; assay type: cell-based
Outline: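 Stably transfected 293 cells carrying an NFκB response element–luciferase reporter, exposed to TNFα plus compound for 48 h, then assayed for luciferase. Activity expressed as % of TNFα-treated control. IC₅₀ from five serial dilutions, mean of two experiments.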

[2] = Antioxidant activity assessed as nitric oxide scavenging activity at 60 uM; assay type: functional
Outline: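 Compounds diluted tenfold in PBS and incubated with sodium nitroprusside (final compound 60 μM, SNP 5 mM) for 3 h at room temperature. Nitrite measured by Griess reagent, absorbance 540 nm. % inhibition given as average of triplicates ± standard deviation.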

[3] = Antioxidant activity assessed as DPPH scavenging activity at 340 uM after 30 mins; assay type: functional
RAW264.7 = assay: Inhibition of LPS-induced COX2 expression in mouse RAW264.7 cells at 34 uM treated 15 mins before LPS challenge measured after 18 hrs by immunoblotting; assay type: functional, cell-based
Outline: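 RAW 264.7 cells pretreated with samples 15 min, then LPS 1 μg/mL for 18 h. Lysates (30 μg protein) run on 8% SDS-PAGE, transferred to PVDF, probed with primary and HRP secondary antibodies, ECL detection. β-actin internal control; band density quantified relative to the LPS-only control; duplicate experiment.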

[4] = target: T1, Nitric oxide synthase, inducible (Mus musculus) (UniProt P29477); assay: Inhibition of iNOS-mediated nitric oxide production in mouse RAW 264.7 cells at 34 uM pretreated 30 mins measured after 20 hrs by Griess reaction method relative to control; assay type: cell-based
T1 sequence (whole entry): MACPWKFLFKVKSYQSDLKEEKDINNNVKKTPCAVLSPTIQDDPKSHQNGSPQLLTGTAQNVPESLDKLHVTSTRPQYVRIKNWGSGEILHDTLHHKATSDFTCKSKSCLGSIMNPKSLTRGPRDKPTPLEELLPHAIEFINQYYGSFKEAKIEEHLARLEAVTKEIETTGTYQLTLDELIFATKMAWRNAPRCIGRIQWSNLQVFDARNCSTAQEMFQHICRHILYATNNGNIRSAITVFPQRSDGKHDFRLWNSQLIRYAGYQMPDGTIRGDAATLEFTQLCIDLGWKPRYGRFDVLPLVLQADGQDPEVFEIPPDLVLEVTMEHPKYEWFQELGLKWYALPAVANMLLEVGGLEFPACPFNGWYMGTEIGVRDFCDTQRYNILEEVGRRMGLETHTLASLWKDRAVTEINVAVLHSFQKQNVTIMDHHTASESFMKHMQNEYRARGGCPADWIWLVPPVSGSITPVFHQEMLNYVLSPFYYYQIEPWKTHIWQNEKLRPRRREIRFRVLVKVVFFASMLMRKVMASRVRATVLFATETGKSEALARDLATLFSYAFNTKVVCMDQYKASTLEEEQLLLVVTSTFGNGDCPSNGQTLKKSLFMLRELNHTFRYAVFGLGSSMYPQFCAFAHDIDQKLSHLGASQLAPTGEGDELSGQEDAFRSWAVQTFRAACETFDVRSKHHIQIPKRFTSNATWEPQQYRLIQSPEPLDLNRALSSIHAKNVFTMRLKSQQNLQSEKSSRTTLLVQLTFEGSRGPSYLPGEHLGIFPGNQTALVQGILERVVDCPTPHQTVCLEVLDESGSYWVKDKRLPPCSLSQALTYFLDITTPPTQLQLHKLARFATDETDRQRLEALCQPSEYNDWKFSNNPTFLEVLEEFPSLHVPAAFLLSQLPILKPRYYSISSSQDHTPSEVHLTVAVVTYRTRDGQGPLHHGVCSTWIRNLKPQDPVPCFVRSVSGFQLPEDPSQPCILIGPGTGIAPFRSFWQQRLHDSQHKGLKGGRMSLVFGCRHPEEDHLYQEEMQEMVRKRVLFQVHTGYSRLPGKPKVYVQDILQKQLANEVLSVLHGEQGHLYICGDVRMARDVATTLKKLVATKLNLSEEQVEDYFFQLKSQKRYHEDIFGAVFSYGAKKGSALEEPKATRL
Outline: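 RAW 264.7 macrophages seeded at 1 × 10⁵ cells/well for 24 h. Compounds in phenol red-free DMEM added 30 min before LPS (1 μg/mL), then 20 h further incubation. Nitrite in medium measured by Griess reagent at 540 nm against a sodium nitrite standard curve; inhibition at 34 μM.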

HEK293 [5] = assay: Cytotoxicity against human HEK293 cells at 34 uM; assay type: cell-based; settings: hek293, 34 µM
[6] = target: T2, Prostaglandin G/H synthase 1 (Ovis aries) (UniProt P05979); assay: Inhibition of sheep seminal vesicles COX1 assessed as PGE2 production at 34 uM after 10 mins by ELISA relative to control
T2 sequence (whole entry): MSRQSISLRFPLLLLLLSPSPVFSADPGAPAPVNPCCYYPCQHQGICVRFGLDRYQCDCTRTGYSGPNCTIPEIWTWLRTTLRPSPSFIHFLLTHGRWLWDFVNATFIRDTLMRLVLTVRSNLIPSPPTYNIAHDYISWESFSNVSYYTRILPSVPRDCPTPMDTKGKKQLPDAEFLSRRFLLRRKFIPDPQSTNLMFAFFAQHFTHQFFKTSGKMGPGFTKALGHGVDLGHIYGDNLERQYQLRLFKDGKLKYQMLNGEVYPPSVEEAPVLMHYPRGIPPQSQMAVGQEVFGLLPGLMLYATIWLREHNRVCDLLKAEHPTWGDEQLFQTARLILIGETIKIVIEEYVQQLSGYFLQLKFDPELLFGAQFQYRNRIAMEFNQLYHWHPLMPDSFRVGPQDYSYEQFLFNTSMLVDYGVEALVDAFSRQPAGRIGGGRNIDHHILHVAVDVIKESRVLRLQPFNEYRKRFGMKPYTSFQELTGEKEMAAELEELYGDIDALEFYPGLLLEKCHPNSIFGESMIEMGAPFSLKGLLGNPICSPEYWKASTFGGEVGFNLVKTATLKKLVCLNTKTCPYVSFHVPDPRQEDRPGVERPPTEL
Outline: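 Sheep seminal vesicle COX-1; reaction started with arachidonic acid, 10 min at room temperature, stopped with 27.8 μM indomethacin. PGE₂ quantified by competitive ELISA (PGE₂-acetylcholinesterase tracer, Ellman's reagent, 412 nm) against a PGE₂ standard curve. Result as % of solvent control; IC₅₀ from dose-response curves.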

[7] = target: T1, Nitric oxide synthase, inducible (Mus musculus); assay: Inhibition of iNOS-mediated nitric oxide production in LPS-stimulated mouse RAW 264.7 cells at 34 uM pretreated 30 mins before LPS challenge measured after 20 hrs by Griess reaction method relative to control; assay type: cell-based

Row | Structure (SMILES) | viability at 20 µg/mL (MCF7) [%] | viability at 20 µg/mL (KB) [%] | inhibition (HEK293 [1]) [%] | Activity [2] [%] | inhibition [3] [%] | inhibition (RAW264.7) | Activity [4] | Activity (HEK293 [5]) | inhibition [6] [%] | inhibition [7] [%]
1 | O=S(=O)([O-])Oc1ccc(/C=C/c2cc(O)cc(O)c2)cc1.[K+] | 103 | 108 | 64 | 10.3 | 42.8 | inactive | inactive | Non-toxic | 63.2 | 56.8
2 | O=S(=O)([O-])Oc1ccc(/C=C/c2cc(OS(=O)(=O)[O-])cc(OS(=O)(=O)[O-])c2)cc1.[K+].[K+].[K+] | 107 | 78.1 | 36.7 | 1.6 | 0.4 | inactive | inactive | Non-toxic | 37.8 | 24.8
3 | O=S(=O)([O-])Oc1cc(/C=C/c2ccc(O)cc2)cc(OS(=O)(=O)[O-])c1.[K+].[K+] | 97.2 | 84.2 | 42.5 | 1.2 | 14.5 | inactive | inactive | Non-toxic | 30.9 | 4.8
4 | O=S(=O)([O-])Oc1cc(O)cc(/C=C/c2ccc(O)cc2)c1.[K+] | 51.7 | 70.3 | 33 | 24.7 | 68 | inactive | inactive | Non-toxic | 74.3 | 41
